Measurements from ChEMBL document CHEMBL1152657, “1-(2-((Z)-6-(2-(Trifluoromethyl)phenyl)hexa-3-en-1,5-diynyl)phenyl)piperidin-2-one as a new potent apoptosis agent” (2009).
Active and inactive are the calls of the source. No cut-off for these calls is given here.

Experiments:
K562 [1] = assay: Growth inhibition of human K562 cells; format: functional
Summary of the method: (§1)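 Tested in the NCI in vitro antitumor screening protocol on human tumor lines. The value is the concentration giving 50% reduction in cell growth.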

CCRF-CEM = assay: Growth inhibition of human CCRF-CEM cells; format: functional; summary of the method: as §1
HOP-62 = assay: Growth inhibition of human HOP62 cells; format: functional; summary of the method: as §1
HCT-15 = assay: Growth inhibition of human HCT15 cells; format: functional; summary of the method: as §1
HCC 2998 = assay: Growth inhibition of human HCC2998 cells; format: functional; summary of the method: as §1
SNB-75 = assay: Growth inhibition of human SNB75 cells; format: functional; summary of the method: as §1
M14 = assay: Growth inhibition of human M14 cells; format: functional; summary of the method: as §1
UACC-62 = assay: Growth inhibition of human UACC62 cells; format: functional; summary of the method: as §1
OVCAR-3 = assay: Growth inhibition of human OVCAR-3 cells; format: functional; summary of the method: as §1
ACHN = assay: Growth inhibition of human ACHN cells; format: functional; summary of the method: as §1
DU-145 = assay: Growth inhibition of human DU145 cells; format: functional; summary of the method: as §1
MDA-MB-231 = assay: Growth inhibition of human MDA-MB-231 cells; format: functional; summary of the method: as §1
MDA-MB-435 = assay: Growth inhibition of human MDA-MB-435 cells; format: functional; summary of the method: as §1
K562 [2] = assay: Cell cycle arrest in human K562 cells assessed as accumulation at G0/G1 phase at 10 uM after 24 hrs by flow cytometry; format: functional
Summary of the method: (§2)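 K-562 cells (RPMI 1640, 10% fetal calf serum, 37 °C, 5% CO2) were exposed for 24 h, then fixed in ice-cold 70% ethanol for 30 min. They were treated with RNase A (1 mg/ml, 37 °C, 30 min) and stained with propidium iodide and Triton X-100 solution for 30 min in the dark. DNA content was read on 10,000 events by flow cytometry, and the sub-G1 region was gated as apoptotic.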

K562 [3] = assay: Cell cycle arrest in human K562 cells assessed as accumulation at S phase at 10 uM after 24 hrs by flow cytometry; format: functional; summary of the method: as §2
K562 [4] = assay: Cell cycle arrest in human K562 cells assessed as accumulation at G2/M phase at 10 uM after 24 hrs by flow cytometry; format: functional; summary of the method: as §2
K562 [5] = assay: Cell cycle arrest in human K562 cells assessed as accumulation at SubG1 phase at 10 uM after 24 hrs by flow cytometry; format: functional; summary of the method: as §2
K562 [6] = assay: Cell cycle arrest in human K562 cells assessed as accumulation at G0/G1 phase at 50 uM after 24 hrs by flow cytometry; format: functional; summary of the method: as §2
K562 [7] = assay: Cell cycle arrest in human K562 cells assessed as accumulation at S phase at 50 uM after 24 hrs by flow cytometry; format: functional; summary of the method: as §2
K562 [8] = assay: Cell cycle arrest in human K562 cells assessed as accumulation at G2/M phase at 50 uM after 24 hrs by flow cytometry; format: functional; summary of the method: as §2
K562 [9] = assay: Cell cycle arrest in human K562 cells assessed as accumulation at SubG1 phase at 50 uM after 24 hrs by flow cytometry; format: functional; summary of the method: as §2
K562 [10] = assay: Cell cycle arrest in human K562 cells assessed as accumulation at G1 phase at 50 uM after 24 hrs by flow cytometry; format: functional; summary of the method: as §2
K562 [11] = assay: Cell cycle arrest in human K562 cells assessed as apoptotic cells at 50 uM after 24 hrs by flow cytometry; format: functional; summary of the method: as §2
HeLa = assay: Induction of microtubule depolymerization in human HeLa cells at 50 uM after 2 hrs by immunocytochemistry; format: functional, cell-based
Summary of the method: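 HeLa cells were grown 24 h on coverslips, then treated at 37 °C. They were fixed in 4% paraformaldehyde for 5 min and permeabilized with 0.5% Triton X-100. After blocking with 5% goat serum/1% BSA, cells were stained with anti-ninein and anti-tubulin (45 min, 37 °C), then Alexa-conjugated secondaries and DAPI. Imaging was by confocal microscopy with a 100x objective.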

K562 [12] = assay: Induction of apoptosis in human K562 cells assessed as increase in caspase-3 activity by colorimetric assay; format: functional, cell-based
Summary of the method: (§3)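 Treated K-562 cells (1×10^6 cells/ml) were PBS-washed and lysed on ice for 10 min, and the cytosolic supernatant was cleared at 18,000 g. Protein was measured by BCA. Lysate protein was incubated with caspase-specific colorigenic substrate in 2X reaction buffer with 10 mM DTT at 37 °C for 1 h, and absorbance was read at 405 nm.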

K562 [13] = assay: Induction of apoptosis in human K562 cells assessed as increase in caspase-9 activity at 25 uM by colorimetric assay; format: functional, cell-based; summary of the method: as §3
K562 [14] = assay: Induction of apoptosis in human K562 cells assessed as increase in caspase-9 activity at 50 uM by colorimetric assay; format: functional, cell-based; summary of the method: as §3
K562 [15] = assay: Induction of apoptosis in human K562 cells assessed as upregulation of Bax protein level after 24 hrs by Western blot; format: functional, cell-based
Summary of the method: (§4)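 Cells were dosed at several concentrations for 24 h and lysed in Tris-HCl pH 7.5 NP-40 buffer with phosphatase inhibitors. Equal protein was run on SDS-PAGE and transferred to PVDF. Membranes were blocked with 5% nonfat milk in TBST for 1 h, then immunoblotted.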

K562 [16] = assay: Induction of apoptosis in human K562 cells assessed as down-regulation of Bcl2 protein level after 24 hrs by Western blot; format: functional, cell-based; summary of the method: as §4
K562 [17] = assay: Induction of apoptosis in human K562 cells assessed as downregulation of XIAP protein level after 24 hrs by Western blot; format: functional, cell-based; summary of the method: as §4
K562 [18] = assay: Induction of apoptosis in human K562 cells assessed as PARP cleavage after 24 hrs by Western blot; format: functional, cell-based; summary of the method: as §4
K562 [19] = assay: Induction of apoptosis in human K562 cells assessed as cytochrome-C release after 24 hrs by Western blot; format: functional, cell-based; summary of the method: as §4

O=C1CCCCN1c1ccccc1C#C/C=C\C#Cc1ccccc1C(F)(F)F
GI50 (K562 [1]): 8.56 µM
GI50 (CCRF-CEM): 1.56 µM
GI50 (HOP-62): 0.89 µM
GI50 (HCT-15): 1.53 µM
GI50 (HCC 2998): 0.95 µM
GI50 (SNB-75): 1.61 µM
GI50 (M14): 0.9 µM
GI50 (UACC-62): 1.44 µM
GI50 (OVCAR-3): 0.87 µM
GI50 (ACHN): 2.67 µM
GI50 (DU-145): 1.68 µM
GI50 (MDA-MB-231): 1.16 µM
GI50 (MDA-MB-435): 0.6 µM
Activity (K562 [2]): 8.9%
Activity (K562 [3]): 12.9%
Activity (K562 [4]): 78.3%
Activity (K562 [5]): 23.9%
Activity (K562 [6]): 40.3%
Activity (K562 [7]): 0%
Activity (K562 [8]): 59.7%
Activity (K562 [9]): 31.57%
Activity (K562 [10]): 27.7%
Activity (K562 [11]): 51%
Activity (HeLa): Active
Activity (K562 [12]): Dose-dependent effect
Activity (K562 [13]): Active
Activity (K562 [14]): Active
Activity (K562 [15]): Dose-dependent effect
Activity (K562 [16]): Dose-dependent effect
Activity (K562 [17]): Dose-dependent effect
Activity (K562 [18]): Active
Activity (K562 [19]): Dose-dependent effect

CCC(=O)Nc1ccccc1C#C/C=C\C#Cc1ccccc1SC
GI50 (K562 [1]): 2.29 µM
GI50 (CCRF-CEM): 0.79 µM
GI50 (HOP-62): 2.52 µM
GI50 (HCT-15): 3.35 µM
GI50 (HCC 2998): 4.19 µM
GI50 (SNB-75): 0.63 µM
GI50 (M14): 1.79 µM
GI50 (UACC-62): 1.69 µM
GI50 (OVCAR-3): 1.79 µM
GI50 (ACHN): 4.08 µM
GI50 (DU-145): 1.93 µM
GI50 (MDA-MB-231): 2.17 µM
GI50 (MDA-MB-435): 0.75 µM
Activity (K562 [2]): 22.7%
Activity (K562 [3]): 42.1%
Activity (K562 [4]): 35.2%
Activity (K562 [5]): 9.8%
Activity (K562 [6]): 18.7%
Activity (K562 [7]): 12.7%
Activity (K562 [8]): 68.5%
Activity (K562 [9]): 16.2%

CSc1ccccc1C#C/C=C\C#Cc1ccccc1N1CCCC1=O
GI50 (K562 [1]): 0.44 µM
GI50 (CCRF-CEM): 0.21 µM
GI50 (HOP-62): 5.02 µM
GI50 (HCT-15): 1.53 µM
GI50 (HCC 2998): 1.32 µM
GI50 (SNB-75): 2.34 µM
GI50 (M14): 3 µM
GI50 (UACC-62): 1.44 µM
GI50 (OVCAR-3): 1.03 µM
GI50 (ACHN): 10.5 µM
GI50 (DU-145): 10.1 µM
GI50 (MDA-MB-231): 1.19 µM
GI50 (MDA-MB-435): 0.9 µM
Activity (K562 [2]): 49.3%
Activity (K562 [3]): 0%
Activity (K562 [4]): 51.7%
Activity (K562 [5]): 15.39%
Activity (K562 [6]): 7.7%
Activity (K562 [7]): 22.9%
Activity (K562 [8]): 69.4%
Activity (K562 [9]): 17.79%

CCC(=O)Nc1ccccc1C#C/C=C\C#Cc1ccccc1C(F)(F)F
GI50 (K562 [1]): 6.36 µM
GI50 (CCRF-CEM): 2.75 µM
GI50 (HOP-62): 10 µM
GI50 (HCT-15): 4.27 µM
GI50 (HCC 2998): 5.08 µM
GI50 (SNB-75): 4.76 µM
GI50 (M14): 12 µM
GI50 (UACC-62): 4.04 µM
GI50 (OVCAR-3): 8.87 µM
GI50 (ACHN): 30.1 µM
GI50 (DU-145): 40.5 µM
GI50 (MDA-MB-231): 7.92 µM
GI50 (MDA-MB-435): 1.92 µM
Activity (K562 [2]): 14.6%
Activity (K562 [3]): 51.9%
Activity (K562 [4]): 33.5%
Activity (K562 [5]): 15.3%
Activity (K562 [6]): 1.2%
Activity (K562 [7]): 16.1%
Activity (K562 [8]): 82.7%
Activity (K562 [9]): 26.11%

Nc1ccccc1C#C/C=C\C#Cc1ccccc1C(F)(F)F
Activity (K562 [7]): 19.3%
Activity (K562 [8]): 73.9%
Activity (K562 [10]): 6.7%
Activity (K562 [11]): 19.4%
Activity (HeLa): Active
Activity (K562 [12]): Dose-dependent effect
Activity (K562 [13]): Active
Activity (K562 [14]): Active
